Data from ChEMBL document CHEMBL3853270, “Influence of Birch Bark Triterpenes on Keratinocytes and Fibroblasts from Diabetic and Nondiabetic Donors” (2016).
The source made the active and inactive calls. The calls are words filed in the database; no cut-off is given here.

How the values were obtained:
Keratinocyte [1] = experiment: Effect on growth factor related gene expression in non-diabetic adult human primary keratinocytes assessed as VEGFA mRNA levels at 9.81 uM after 6 hrs by qPCR analysis; format: functional
Outline: (§1)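 Primary human keratinocytes (nondiabetic young or adult, diabetic adult donors) were exposed to compound for 6 h, with 0.1% DMSO as solvent control. Total RNA came from 400 000 cells per sample and was assayed on a Fluidigm Biomark high-throughput qPCR chip. Results are fold change vs solvent control, from 2−4 independent experiments on two donors per group, with SD. Groups were compared by one-way ANOVA with Bonferroni post-test.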

Fibroblast [2] = experiment: Effect on MMP1 mRNA expression levels in non-diabetic young human primary fibroblasts at 9.81 uM after 6 hrs by qPCR analysis; format: functional
Outline: (§2)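 Primary dermal fibroblasts from one nondiabetic young, one nondiabetic adult and one diabetic adult donor; 320 000 cells per sample, 6 h at 1.96 or 9.81 μM. RNA measured on a high-throughput qPCR chip. Fold change versus 0.1% DMSO control, four independent experiments, SD, one-way ANOVA with Bonferroni post-test.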

Fibroblast [3] = experiment: Effect on chemokines related gene expression in diabetic adult human primary fibroblasts assessed as CCL2 mRNA levels at 9.81 uM after 6 hrs by qPCR analysis; format: functional
[4] = Effect on wound healing activity in non-diabetic adult human primary keratinocytes assessed as upregulation of IL8 protein levels at 1.96 uM after 24 hrs by bead-based suspension array analysis; format: functional; conditions: Keratinocyte
Fibroblast [5] = experiment: Effect on antioxidant related gene expression in non-diabetic adult human primary fibroblasts assessed as NFE2L2 mRNA levels at 1.96 uM after 6 hrs by qPCR analysis; format: functional
Fibroblast [6] = experiment: Effect on pro-inflammatory related gene expression in diabetic adult human primary fibroblasts assessed as IL1R1 mRNA levels at 9.81 uM after 6 hrs by qPCR analysis; format: functional
Outline: (§3)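 Primary human dermal fibroblasts (young or adult nondiabetic, adult diabetic donor) were treated for 6 h against a 0.1% DMSO solvent control. RNA from 320 000 cells per sample was measured by Fluidigm Biomark high-throughput qPCR. Values are fold change relative to solvent control, from four independent experiments, with SD. One-way ANOVA with Bonferroni post-test was applied.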

Fibroblast [7] = experiment: Effect on antiinflammatory related gene expression in non-diabetic young human primary fibroblasts assessed as SOCS3 mRNA levels at 9.81 uM after 6 hrs by qPCR analysis; format: functional
Keratinocyte [8] = experiment: Effect on MMP1 mRNA expression levels in non-diabetic adult human primary keratinocytes at 9.81 uM after 6 hrs by qPCR analysis; format: functional
Outline: (§4)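 Primary keratinocytes from nondiabetic young and adult and diabetic adult donors; 400 000 cells per sample, 6 h exposure at 1.96 or 9.81 μM. RNA extracted and read on a high-throughput qPCR chip. Results are fold change versus 0.1% DMSO solvent control from 5−7 independent experiments over two donors per group, SD, one-way ANOVA with Bonferroni post-test.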

Keratinocyte [9] = experiment: Effect on chemokines related gene expression in diabetic adult human primary keratinocytes assessed as CXCL10 mRNA levels at 1.96 uM after 6 hrs by qPCR analysis; format: functional
Fibroblast [10] = experiment: Effect on pro-inflammatory related gene expression in diabetic adult human primary fibroblasts assessed as PTGS2 mRNA levels at 9.81 uM after 6 hrs by qPCR analysis; format: functional
Keratinocyte [11] = experiment: Effect on growth factor related gene expression in non-diabetic adult human primary keratinocytes assessed as GDF15 mRNA levels at 1.96 uM after 6 hrs by qPCR analysis; format: functional; outline: as §1
Fibroblast [12] = experiment: Effect on growth factors related gene expression in non-diabetic young human primary fibroblasts assessed as FGF2 mRNA levels at 1.96 uM after 6 hrs by qPCR analysis; format: functional; outline: as §3
[13] = Upregulation of wound healing activity related GM-CSF protein levels in non-diabetic adult human primary keratinocytes at 1.96 uM after 24 hrs by bead-based suspension array analysis; format: functional; conditions: Keratinocyte
Fibroblast [14] = experiment: Effect on antiinflammatory related gene expression in non-diabetic young human primary fibroblasts assessed as NFKBIA mRNA levels at 9.81 uM after 6 hrs by qPCR analysis; format: functional; outline: as §2
Fibroblast [15] = experiment: Effect on chemokines related gene expression in non-diabetic young human primary fibroblasts assessed as WDR26 mRNA levels at 1.96 uM after 6 hrs by qPCR analysis; format: functional; outline: as §3
[16] = biological target: Cell division control protein 42 homolog (Homo sapiens) (UniProt P60953); experiment: Activation of Cdc42 in human diabetic primary keratinocytes at 10 nM after 20 mins by immunoblot method
Outline: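 Keratinocytes from a diabetic adult donor; incubation 3 h for RhoA, 20 min for Cdc42 and Rac1. Lysates made in glycerol/Tris pH 7.4/NaCl/NP-40/MgCl2/PMSF buffer, spun at 4 °C. Active GTP-bound form pulled down on glutathione-sepharose with GST-Rhotekin (RhoA) or GST-PAK (Cdc42, Rac1) for 1 h at 4 °C. Total and pulled-down protein read by immunoblot with ECL; n = 3.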

Keratinocyte [17] = experiment: Effect on AQP3 mRNA expression levels in non-diabetic young human primary keratinocytes at 1.96 uM after 6 hrs by qPCR analysis; format: functional; outline: as §4
[18] = Effect on wound healing activity in diabetic adult human primary fibroblasts assessed as upregulation of soluble TNFR1 protein levels at 1.96 uM after 24 hrs by bead-based suspension array analysis; format: functional; conditions: Fibroblast
Fibroblast [19] = experiment: Effect on antiinflammatory related gene expression in non-diabetic young human primary fibroblasts assessed as SOCS3 mRNA levels at 1.96 uM after 6 hrs by qPCR analysis; format: functional; outline: as §2
Fibroblast [20] = experiment: Effect on pro-inflammatory related gene expression in non-diabetic young human primary fibroblasts assessed as IL1B mRNA levels at 9.81 uM after 6 hrs by qPCR analysis; format: functional
Fibroblast [21] = experiment: Effect on adhesion molecules related gene expression in non-diabetic adult human primary fibroblasts assessed as VCAM1 mRNA levels at 1.96 uM after 6 hrs by qPCR analysis; format: functional
Outline: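 Dermal fibroblasts from nondiabetic adult and diabetic adult donors, exposed for 6 h at 1.96 or 9.81 μM. ICAM-1 and VCAM-1 mRNA measured by standard qRT-PCR, n = 3. Fold change versus 0.1% DMSO control, SD, one-way ANOVA with Bonferroni post-test.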

Fibroblast [22] = experiment: Effect on chemokines related gene expression in non-diabetic young human primary fibroblasts assessed as IL8 mRNA levels at 9.81 uM after 6 hrs by qPCR analysis; format: functional; outline: as §3
Fibroblast [23] = experiment: Effect on growth factors related gene expression in non-diabetic adult human primary fibroblasts assessed as FGF2 mRNA levels at 9.81 uM after 6 hrs by qPCR analysis; format: functional; outline: as §3
Fibroblast [24] = experiment: Effect on antioxidant related gene expression in diabetic adult human primary fibroblasts assessed as NFE2L2 mRNA levels at 9.81 uM after 6 hrs by qPCR analysis; format: functional
[25] = Effect on wound healing activity in non-diabetic adult human primary fibroblasts assessed as upregulation of MIF protein levels at 1.96 uM after 24 hrs by bead-based suspension array analysis; format: functional; conditions: Fibroblast
Keratinocyte [26] = experiment: Effect on transcription factor related gene expression in non-diabetic young human primary keratinocytes assessed as JUN mRNA levels at 9.81 uM after 6 hrs by qPCR analysis; format: functional
Keratinocyte [27] = experiment: Effect on antioxidant related gene expression in diabetic adult human primary keratinocytes assessed as SOD2 mRNA levels at 1.96 uM after 6 hrs by qPCR analysis; format: functional

Sequence of Cell division control protein 42 homolog (Homo sapiens) (P60953 whole entry, looked up): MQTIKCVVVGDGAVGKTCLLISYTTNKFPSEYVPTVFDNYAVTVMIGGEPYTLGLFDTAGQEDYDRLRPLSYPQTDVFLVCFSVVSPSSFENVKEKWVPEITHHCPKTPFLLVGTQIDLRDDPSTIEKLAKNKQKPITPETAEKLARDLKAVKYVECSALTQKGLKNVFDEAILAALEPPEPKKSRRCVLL

C=C(C)[C@@H]1CC[C@]2(CO)CC[C@]3(C)[C@H](CC[C@@H]4[C@@]5(C)CC[C@H](O)C(C)(C)[C@@H]5CC[C@]43C)[C@@H]12 [BETULIN]
fold change (FC) (Keratinocyte [1]): 1.7
fold change (FC) (Fibroblast [2]): 1
fold change (FC) (Fibroblast [3]): 1.7
Activity [4]: Active
fold change (FC) (Fibroblast [5]): 1.3
fold change (FC) (Fibroblast [6]): 1.9
fold change (FC) (Fibroblast [7]): 3.2
fold change (FC) (Keratinocyte [8]): 1
fold change (FC) (Keratinocyte [9]): 6
fold change (FC) (Fibroblast [10]): 2.9
fold change (FC) (Keratinocyte [11]): 1
fold change (FC) (Fibroblast [12]): 1.7
Activity [13]: Active
fold change (FC) (Fibroblast [14]): 3.2
fold change (FC) (Fibroblast [15]): 1.1
Activity [16]: Active
fold change (FC) (Keratinocyte [17]): 0.9
Activity [18]: Active
fold change (FC) (Fibroblast [19]): 3
fold change (FC) (Fibroblast [20]): 5.7
fold change (FC) (Fibroblast [21]): 63
fold change (FC) (Fibroblast [22]): 32
fold change (FC) (Fibroblast [23]): 3.4
fold change (FC) (Fibroblast [24]): 1.5
Activity [25]: Active
fold change (FC) (Keratinocyte [26]): 1.8
fold change (FC) (Keratinocyte [27]): 1.1
